The results in this text go back to ChEMBL document CHEMBL1772954, “Antifungal, cytotoxic and SAR studies of a series of N-alkyl, N-aryl and N-alkylphenyl-1,4-pyrrolediones and related compounds” (Bioorg Med Chem, 2011).

For one series, the system named is Candida albicans. The series can be described thus: Antifungal activity against Candida albicans ATCC 10213. Format: functional. An outline of the steps: (§1)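 CLSI M27-A3 broth microdilution in RPMI-1640 buffered to pH 7.0 with MOPS. Inoculum 1-5 × 10^3 CFU/mL. Compound twofold dilutions from 250 to 0.24 µg/ml, final DMSO <1%. Incubated at 35 °C in a moist, dark chamber and read at 48 h. MIC is the lowest concentration giving total growth inhibition. For MFC, 5 µL from clear wells was plated in duplicate on SDA; MFC is the lowest concentration with no growth.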

For a further series, the system named is Aspergillus fumigatus. In words: Antifungal activity against Aspergillus fumigatus ATCC 26934. Format: functional. An outline of the steps: (§2)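 Broth microdilution per CLSI M38-A2 in RPMI-1640 with MOPS at pH 7.0. Inoculum 1-5 × 10^3 CFU/mL, with twofold compound dilutions spanning 250-0.24 µg/ml (final DMSO <1%). Plates incubated at 35 °C, moist and dark, and read when the control fungus had grown. MIC is total growth inhibition. MFC comes from subculturing clear wells in duplicate onto SDA.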

Another series relates to Nannizzia gypsea. The series can be described thus: Antifungal activity against Microsporum gypseum C 115 2000. The series is classed as functional. An outline of the steps:
(§3)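 Dermatophytes tested by CLSI M38-A2 microdilution in MOPS-buffered RPMI-1640 at pH 7.0. Inoculum 1-5 × 10^3 CFU/mL; compounds 250 to 0.24 µg/ml in twofold steps, final DMSO <1%. Incubated at 28 °C in a moist, dark chamber and read according to control growth. MIC is the lowest concentration with complete inhibition. MFC is the lowest concentration with no growth after duplicate subculture on SDA.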

The subject of the next series is Saccharomyces cerevisiae. In words: Antifungal activity against Saccharomyces cerevisiae ATCC 9763. The series is classed as functional. The method in brief:
as §1

The test system of the next series is NCI-H460. In words: Cytotoxicity against human H460 cells assessed as cell growth after 2 days by sulforhodamine B assay. The following applies: NCI-H460, 48 h. Format: functional. The method in brief:
(§4)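 NCI cell lines were run by the Monks method: cells were plated with compounds from DMSO stocks and incubated 2 days at 37 °C in 5% CO2, in duplicate. Cells were fixed with cold TCA, stained with 0.4% SRB, and the bound dye was solubilized in 10 mM tris-base and read at 515 nm. The zero-day control was subtracted, and GI50 was taken from the curves.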
(In general: Sulforhodamine B stains cellular protein and so reports cell mass.)

Another series deals with Cryptococcus neoformans. In words: Antifungal activity against Cryptococcus neoformans ATCC 32264. Format: functional. The method in brief: as §1
Series [1] concerns Trichophyton mentagrophytes. In words: Antifungal activity against Trichophyton mentagrophytes ATCC 9972. Format: functional. An outline of the steps: as §3
Another series has as its system Trichophyton rubrum. In words: Antifungal activity against Trichophyton rubrum C 113 2000. Format: functional. The method in brief: as §3
A further series has as its system Aspergillus flavus. In words: Antifungal activity against Aspergillus flavus ATCC 9170. The series is classed as functional. The method in brief: as §2
A further series relates to SF-268. The series can be described thus: Cytotoxicity against human SF268 cells assessed as cell growth after 2 days by sulforhodamine B assay. The following applies: SF-268, 48 h. Format: functional. An outline of the steps: as §4
A further series has as its system MCF7. In words: Cytotoxicity against human MCF7 cells assessed as cell growth after 2 days by sulforhodamine B assay. The series is classed as functional. The following applies: MCF7, 48 h. An outline of the steps: as §4
Series [2] in a line: Cytotoxicity against human erythrocytes assessed as hemolysis by spectrometric analysis. Format: cell-based, Erythrocyte. The method in brief: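 Human heparinized red blood cells were washed in PBS at pH 7.0 and suspended at 4% in sterile 5% glucose. Compounds from DMSO stocks were diluted in 5% glucose to final concentrations of 250 to 0.24 µg/ml and incubated with the cells at 37 °C. Released hemoglobin was read at 540 nm. HC50 is the concentration giving 50% lysis relative to the drug-free value.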

A further series relates to Aspergillus niger. In words: Antifungal activity against Aspergillus niger ATCC 9029. Format: functional. The method in brief: as §2
The next series concerns Candida tropicalis. The series can be described thus: Antifungal activity against Candida tropicalis C 131 2000. Format: functional. The method in brief: as §1

Converted amounts (≈) assume the structure as drawn.

As usually defined, the MFC is the smallest concentration meeting the test's criterion for killing the fungus. Low values mean greater fungicidal potency, high ones weaker fungicidal potency. What is called MIC is the least concentration at which growth counts as inhibited. Broadly, the GI50 is the concentration at which growth is held to half of that of the control. The HC50 is the concentration giving 50% haemolysis.

With `CC1=CC(=O)N(CCCc2ccccc2)C1=O`, the MFC in the series on Candida albicans turned out to be 125 µg/mL (≈ 545 µM); against Aspergillus fumigatus, 31.2 µg/mL (≈ 136 µM); in the series on Nannizzia gypsea, 7.81 µg/mL (≈ 34.1 µM); against Saccharomyces cerevisiae, 62.5 µg/mL (≈ 273 µM); with Cryptococcus neoformans, 31.2 µg/mL (≈ 136 µM); in series [1], 31.2 µg/mL (≈ 136 µM). The MFC against Trichophyton rubrum is 3.9 µg/mL (≈ 17 µM); in the series on Aspergillus flavus, 31.2 µg/mL (≈ 136 µM); in the series on Aspergillus niger, 31.2 µg/mL (≈ 136 µM); against Candida tropicalis it was 125 µg/mL (≈ 545 µM). Moreover, the MIC is 62.5 µg/mL (≈ 273 µM) with Candida albicans; 15.6 µg/mL (≈ 68.2 µM) with Aspergillus fumigatus; 3.9 µg/mL (≈ 17 µM) against Nannizzia gypsea; 15.6 µg/mL (≈ 68.2 µM) in the series with Saccharomyces cerevisiae; 15.6 µg/mL (≈ 68.2 µM) in the series on Cryptococcus neoformans; 15.6 µg/mL (≈ 68.2 µM) in [1]. In addition, the MIC in the series with Trichophyton rubrum came out at 1.95 µg/mL (≈ 8.5 µM); against Aspergillus flavus, 31.2 µg/mL (≈ 136 µM); in the series with Aspergillus niger, 31.2 µg/mL (≈ 136 µM); in the series with Candida tropicalis it was 125 µg/mL (≈ 545 µM). For the same compound, the GI50 in the series on NCI-H460, in the series with SF-268 and in the series on MCF7 was more than 10 µg/mL in each case. For the same compound, the HC50 in series [2] is more than 250 µg/mL.
In the case of `COc1ccc(N2C(=O)C=CC2=O)cc1`, the MFC amounted to 125 µg/mL (≈ 615 µM) in the series on Candida albicans; 125 µg/mL (≈ 615 µM) against Aspergillus fumigatus; 7.81 µg/mL (≈ 38.4 µM) against Nannizzia gypsea; 62.5 µg/mL (≈ 308 µM) in the series on Saccharomyces cerevisiae; 15.6 µg/mL (≈ 76.9 µM) in the series with Cryptococcus neoformans; 7.81 µg/mL (≈ 38.4 µM) in [1]. In addition, the MFC with Trichophyton rubrum was determined as 3.9 µg/mL (≈ 19.2 µM); with Aspergillus flavus it was 125 µg/mL (≈ 615 µM); in the series with Aspergillus niger it was 62.5 µg/mL (≈ 308 µM); in the series with Candida tropicalis, 125 µg/mL (≈ 615 µM). In addition, the MIC against Candida albicans turned out to be 62.5 µg/mL (≈ 308 µM); with Aspergillus fumigatus, 62.5 µg/mL (≈ 308 µM); against Nannizzia gypsea it was 3.9 µg/mL (≈ 19.2 µM); against Saccharomyces cerevisiae, 31.2 µg/mL (≈ 154 µM); against Cryptococcus neoformans, 15.6 µg/mL (≈ 76.9 µM); in series [1], 3.9 µg/mL (≈ 19.2 µM). Moreover, the MIC with Trichophyton rubrum was determined as 3.9 µg/mL (≈ 19.2 µM); with Aspergillus flavus, 62.5 µg/mL (≈ 308 µM); in the series on Aspergillus niger, 31.2 µg/mL (≈ 154 µM); against Candida tropicalis, 62.5 µg/mL (≈ 308 µM). Besides, the GI50 in the series with NCI-H460, with SF-268 and in the series on MCF7 was more than 10 µg/mL in each case. Besides, in series [2], the HC50 is more than 250 µg/mL.
On to `COc1cccc(N2C(=O)C=CC2=O)c1`, for which the MFC was 62.5 µg/mL (≈ 308 µM) in the series on Candida albicans; 62.5 µg/mL (≈ 308 µM) against Aspergillus fumigatus; 7.81 µg/mL (≈ 38.4 µM) against Nannizzia gypsea; 7.81 µg/mL (≈ 38.4 µM) in the series on Saccharomyces cerevisiae; 7.81 µg/mL (≈ 38.4 µM) against Cryptococcus neoformans; 3.9 µg/mL (≈ 19.2 µM) in series [1]. Besides, the MFC came out at 3.9 µg/mL (≈ 19.2 µM) against Trichophyton rubrum, 62.5 µg/mL (≈ 308 µM) with Aspergillus flavus, 62.5 µg/mL (≈ 308 µM) with Aspergillus niger and 62.5 µg/mL (≈ 308 µM) in the series with Candida tropicalis. Moreover, the MIC worked out at 15.6 µg/mL (≈ 76.9 µM) in the series with Candida albicans; 31.2 µg/mL (≈ 154 µM) in the series on Aspergillus fumigatus; 3.9 µg/mL (≈ 19.2 µM) with Nannizzia gypsea; 3.9 µg/mL (≈ 19.2 µM) in the series on Saccharomyces cerevisiae; 3.9 µg/mL (≈ 19.2 µM) with Cryptococcus neoformans; 1.95 µg/mL (≈ 9.6 µM) in series [1]. The MIC turned out to be 1.95 µg/mL (≈ 9.6 µM) against Trichophyton rubrum, 31.2 µg/mL (≈ 154 µM) in the series with Aspergillus flavus, 31.2 µg/mL (≈ 154 µM) against Aspergillus niger and 15.6 µg/mL (≈ 76.9 µM) with Candida tropicalis. Besides, the GI50 in the series on NCI-H460, with SF-268 and with MCF7 was more than 10 µg/mL in each case. For the same compound, the HC50 in [2] was more than 250 µg/mL.
Consider `O=C1C(Cl)=C(Cl)C(=O)N1CCCCc1ccccc1`, for which the MFC against Candida albicans was 15.6 µg/mL (≈ 52.4 µM); with Aspergillus fumigatus, 62.5 µg/mL (≈ 210 µM); with Nannizzia gypsea, 31.2 µg/mL (≈ 105 µM); against Saccharomyces cerevisiae it was 7.81 µg/mL (≈ 26.2 µM); against Cryptococcus neoformans, 3.9 µg/mL (≈ 13.1 µM); in series [1] it was 7.81 µg/mL (≈ 26.2 µM). In addition, the MFC against Trichophyton rubrum is 7.81 µg/mL (≈ 26.2 µM); against Aspergillus flavus, 31.2 µg/mL (≈ 105 µM); in the series on Aspergillus niger it was 15.6 µg/mL (≈ 52.4 µM); in the series with Candida tropicalis it was 15.6 µg/mL (≈ 52.4 µM). Further, the MIC with Candida albicans is 7.81 µg/mL (≈ 26.2 µM); against Aspergillus fumigatus, 31.2 µg/mL (≈ 105 µM); against Nannizzia gypsea, 15.6 µg/mL (≈ 52.4 µM); against Saccharomyces cerevisiae, 3.9 µg/mL (≈ 13.1 µM); against Cryptococcus neoformans it was 3.9 µg/mL (≈ 13.1 µM); in [1] it was 3.9 µg/mL (≈ 13.1 µM). The MIC against Trichophyton rubrum stood at 3.9 µg/mL (≈ 13.1 µM); with Aspergillus flavus it was 15.6 µg/mL (≈ 52.4 µM); in the series on Aspergillus niger, 15.6 µg/mL (≈ 52.4 µM); in the series on Candida tropicalis it was 7.81 µg/mL (≈ 26.2 µM). The GI50 in the series on NCI-H460, in the series on SF-268 and in the series with MCF7 was more than 10 µg/mL in each case. The HC50 in series [2] is more than 250 µg/mL.
